The test system of data set [1] is Mycobacterium tuberculosis. The data set can be described thus: Antitubercular activity against Mycobacterium tuberculosis H37Rv assessed as inhibition of bacterial growth incubated for 7 days by MABA. The format is functional. To be noted: 168 h, time 7 day. The procedure, abridged:
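Microplate alamar blue assay. H37Rv or clinical isolates were grown to late log phase in 7H9 broth with glycerol, Tween 80 and ADC, then 2 × 10⁵ CFU added to two-fold dilutions. Final range 32–0.5 μg/mL, lowered to 2–0.016 μg/mL for active compounds. 37 °C, 7 days, then alamar blue 16 h. Fluorescence 530/590 nm. MIC is the lowest concentration giving ≥90% reduction; INH and RFP were controls.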
A general note: The colour change of resazurin is a common sign of viable cells or microbes.

Another data set has as its system Escherichia coli. The data set can be described thus: Antibacterial activity against Escherichia coli 25922 assessed as inhibition of bacterial growth incubated for 18 hrs by broth microdilution method. The format is functional. To be noted: ATCC 25922. The method in brief:
(§1)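 Broth microdilution in 96-well plates. Media: cation-adjusted Mueller−Hinton broth for S. aureus, brain heart infusion for VRE, Mueller−Hinton broth for the other strains. Incubated at 37 °C for 18 h, then A600 read. Percent growth inhibition calculated against 1% DMSO vehicle.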
In general terms: In broth dilution the organism is exposed to a series of concentrations in liquid medium.

Data set [2] has as its system Staphylococcus aureus. The data set can be described thus: Antibacterial activity against Staphylococcus aureus ATCC 29213 assessed as inhibition of bacterial growth incubated for 18 hrs by broth microdilution method. The format is functional. The procedure, abridged:
as §1

For the next data set, the system named is Bacillus subtilis. As to the kind of experiment: Antibacterial activity against Bacillus subtilis 168 assessed as inhibition of bacterial growth incubated for 18 hrs by broth microdilution method. The format is functional. The method in brief: as §1
Data set [3] concerns Enterococcus faecalis. The data set can be described thus: Antibacterial activity against linezolid resistant Enterococcus faecalis assessed as bacterial growth inhibition after 18 hrs by broth microdilution method. In kind it is functional.
A further data set deals with Enterococcus. The data set can be described thus: Antibacterial activity against vancomycin resistant Enterococcus assessed as bacterial growth inhibition after 18 hrs by broth microdilution method. In kind it is functional.
The test system of data set [4] is Enterococcus faecium. As to the kind of experiment: Antibacterial activity against Enterococcus faecium ATCC 49624 assessed as bacterial growth inhibition after 18 hrs by broth microdilution method. The format is functional. The method in brief: as §1
Data set [5] relates to Enterococcus faecalis. As to the kind of experiment: Antibacterial activity against Enterococcus faecalis ATCC 29212 assessed as bacterial growth inhibition after 18 hrs by broth microdilution method. The format is functional. The method in brief:
as §1

Data set [6] has as its system Staphylococcus epidermidis. As to the kind of experiment: Antibacterial activity against methicillin resistant Staphylococcus epidermidis assessed as bacterial growth inhibition after 18 hrs by broth microdilution method. The format is functional.
For data set [7], the system named is Staphylococcus aureus. The data set can be described thus: Antibacterial activity against methicillin resistant Staphylococcus aureus assessed as bacterial growth inhibition after 18 hrs by broth microdilution method. The format is functional.
In data set [8] the test system is Staphylococcus aureus. The data set can be described thus: Antibacterial activity against vancomycin intermediate Staphylococcus aureus assessed as bacterial growth inhibition after 18 hrs by broth microdilution method. In kind it is functional.
A further data set concerns Staphylococcus capitis. As to the kind of experiment: Antibacterial activity against linezolid resistant Staphylococcus capitis assessed as bacterial growth inhibition after 18 hrs by broth microdilution method. The format is functional.
The subject of data set [9] is Enterococcus faecium. The data set can be described thus: Antibacterial activity against linezolid resistant Enterococcus faecium 13549 assessed as bacterial growth inhibition after 18 hrs by broth microdilution method. The format is functional.
Data set [10] can be described thus: Metabolic stability in pooled human liver microsomes incubated for 30 mins by LC-MS analysis. To be noted: read-out: Stabilty. The format is ADME, Microsome. The procedure, abridged: (§2)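 Microsomes from male CD-1 mouse or pooled human, 1 mg/mL protein in 0.05 M phosphate buffer pH 7.4. Compound at final 0.1 μM with DMSO cosolvent. Incubated at 37 °C with 1 mM NADPH, or with buffer in place of NADPH. Sampled at 0 and 30 min and quenched with acetonitrile. LC−MS measurement; substrate remaining at 30 min normalized to time zero.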
For orientation: Microsomes from liver hold many membrane-bound enzymes, among them those of drug oxidation.

Data set [11] in a line: Metabolic stability in CD-1 mouse liver microsomes assessed as substrate remaining in presence of NADPH incubated for 30 mins by LC-MS analysis. To be noted: read-out: Stabilty. The format is ADME, Microsome. The method in brief: as §2
Data set [12] can be described thus: Metabolic stability in pooled human liver microsomes assessed as substrate remaining in presence of NADPH incubated for 30 mins by LC-MS analysis. In kind it is ADME, Microsome. To be noted: read-out: Stabilty. The procedure, abridged: as §2
The nature of data set [13]: Metabolic stability in CD-1 mouse liver microsomes incubated for 30 mins by LC-MS analysis. The format is ADME, Microsome. The method in brief: as §2
The mark [14] stands for this setting: Mycobacterium tuberculosis, H37Rv, read-out: MIC.

Values after ≈ are worked out from the molar mass of the structure shown.

The term MIC denotes the least concentration at which growth counts as inhibited. As for `N#Cc1ccc(-c2cc3c(cc2F)O[C@H]2[C@H](CN)OC(=O)N2C3)cn1`, in data set [1] (setting [14]), the minimum inhibitory concentration (MIC) worked out at 0.26 µg/mL (≈ 0.764 µM).

For the compound `N#Cc1ccc(-c2ccc3c(c2)CN2C(=O)O[C@@H](CN)[C@@H]2O3)cn1`, the MIC was 2.94 µg/mL (≈ 9.12 µM) in data set [1] (setting [14]), over 64 µg/mL with Escherichia coli, over 64 µg/mL in the data set on Staphylococcus aureus [2] and over 64 µg/mL with Bacillus subtilis.

`CC(=O)NC[C@@H]1OC(=O)N2Cc3cc(-c4ccc(-c5nnn(C)n5)nc4)c(F)cc3O[C@@H]12`: the MIC was 0.54 µg/mL (≈ 1.23 µM) in data set [1] (setting [14]); over 64 µg/mL in the data set on Escherichia coli; 1 µg/mL (≈ 2.28 µM) in the data set on Enterococcus faecalis [3]; 0.125 µg/mL (≈ 0.284 µM) in the data set on Staphylococcus aureus [2]; 0.25 µg/mL (≈ 0.569 µM) with Enterococcus; 1 µg/mL (≈ 2.28 µM) in the data set on Enterococcus faecium [4]. Also, the MIC in the data set on Enterococcus faecalis [5] worked out at 0.5 µg/mL (≈ 1.14 µM); in data set [6], 1 µg/mL (≈ 2.28 µM); with Staphylococcus aureus [7], 0.5 µg/mL (≈ 1.14 µM); with Staphylococcus aureus [8] it was 0.5 µg/mL (≈ 1.14 µM); in the data set on Bacillus subtilis, 0.125 µg/mL (≈ 0.284 µM); in the data set with Staphylococcus capitis, 2 µg/mL (≈ 4.55 µM). For the same compound, in the data set with Enterococcus faecium [9], the MIC stood at 2 µg/mL (≈ 4.55 µM).

As for `NC[C@@H]1OC(=O)N2Cc3cc(N4CCOCC4)c(F)cc3O[C@@H]12`, the MIC in data set [1] (setting [14]) was over 32 µg/mL; with Escherichia coli, over 64 µg/mL; with Staphylococcus aureus [2], over 64 µg/mL; with Bacillus subtilis, over 64 µg/mL.

Turning to `NC[C@@H]1OC(=O)N2Cc3cc(N4CCOCC4)ccc3O[C@@H]12`, the MIC in data set [1] (setting [14]) was over 32 µg/mL.

Take `CC(=O)NC[C@@H]1OC(=O)N2Cc3cc(-c4ccc(C#N)nc4)ccc3O[C@@H]12`: the minimum inhibitory concentration (MIC) is 12.2 µg/mL (≈ 33.6 µM) in data set [1] (setting [14]), over 64 µg/mL in the data set with Escherichia coli, 0.5 µg/mL (≈ 1.37 µM) in the data set on Staphylococcus aureus [2] and 1 µg/mL (≈ 2.74 µM) in the data set on Bacillus subtilis.

As for `CC(=O)NC[C@H]1OC(=O)N2Cc3cc(-c4ccc(C#N)nc4)c(F)cc3O[C@H]12`, the MIC in data set [1] (setting [14]) is over 32 µg/mL; with Staphylococcus aureus [2], over 64 µg/mL.

`Cn1nnc(-c2ccc(-c3cc4c(cc3F)O[C@H]3[C@H](CN)OC(=O)N3C4)cn2)n1`: the MIC in data set [1] (setting [14]) was 0.47 µg/mL (≈ 1.18 µM); in the data set on Escherichia coli it was over 64 µg/mL; in the data set on Staphylococcus aureus [2], 32 µg/mL (≈ 80.5 µM); in the data set with Bacillus subtilis, over 64 µg/mL.

As for `CC(=O)NC[C@@H]1OC(=O)N2Cc3cc(N4CCOCC4)c(F)cc3O[C@@H]12`, the MIC was 31.7 µg/mL (≈ 86.8 µM) in data set [1] (setting [14]), over 64 µg/mL in the data set on Escherichia coli, 2 µg/mL (≈ 5.47 µM) in the data set on Staphylococcus aureus [2] and 8 µg/mL (≈ 21.9 µM) with Bacillus subtilis.

With `CC(=O)NC[C@@H]1OC(=O)N2c3cc(F)c(Br)cc3OC[C@@H]12`, the remaining at 0.5 h in [10] amounted to 110%; in [11] it was 73.4%; in data set [12] it was 71.4%. Moreover, the Stabilty in data set [13] (mouse, microsomes, 0.5 h) is 125%.

As for `CC(=O)NC[C@@H]1OC(=O)N2Cc3cc(Br)c(F)cc3O[C@@H]12`, the remaining at 0.5 h was 93.8% in data set [10]; 105% in data set [11]; 111% in data set [12]; 102% in data set [13] (CD-1, mouse, liver microsomes, read-out: Stabilty).

As to `CC(=O)NC[C@@H]1OC(=O)N2Cc3cc(N4CCOCC4)ccc3O[C@@H]12`, in [1] (setting [14]), the MIC is over 32 µg/mL.

For the compound `CC(=O)NC[C@@H]1OC(=O)N2Cc3cc(F)c(-c4ccc(C#N)nc4)cc3O[C@@H]12` (racemic), the MIC was over 32 µg/mL in [1] (setting [14]), over 64 µg/mL in the data set with Escherichia coli, over 64 µg/mL in the data set on Staphylococcus aureus [2] and over 64 µg/mL with Bacillus subtilis.

In the case of `CC(=O)NC[C@@H]1OC(=O)N2Cc3cc(F)c(N4CCOCC4)cc3O[C@@H]12` (racemic), the minimal inhibitory concentration (MIC) in data set [1] (setting [14]) was over 32 µg/mL.

Turning to `NC[C@@H]1OC(=O)N2Cc3cc(F)c(N4CCOCC4)cc3O[C@@H]12` (racemic), the MIC in data set [1] (setting [14]) is over 32 µg/mL.

Consider `N#Cc1ccc(-c2cc3c(cc2F)CN2C(=O)O[C@@H](CN)[C@@H]2O3)cn1` (racemic), for which the MIC is over 32 µg/mL in data set [1] (setting [14]), over 64 µg/mL in the data set on Escherichia coli, over 64 µg/mL in the data set on Staphylococcus aureus [2] and over 64 µg/mL in the data set on Bacillus subtilis.

As to `CC(=O)NCC1OC(=O)N2Cc3cc(-c4ccc(C#N)nc4)c(F)cc3OC12` (racemic; cis), the MIC in data set [1] was 15.51 µg/mL (≈ 40.6 µM).

Take `CC(=O)NCC1OC(=O)N2Cc3cc(-c4ccc(C#N)nc4)c(F)cc3OC12` (racemic; trans): the MIC in data set [1] came out at 1.58 µg/mL (≈ 4.13 µM).

For the compound `CC1(C)S[C@@H]2[C@H](NC(=O)[C@H](N)c3ccccc3)C(=O)N2[C@H]1C(=O)O` [AMPICILLIN], the MIC is 0.25 µg/mL (≈ 0.715 µM) with Staphylococcus aureus [2], over 32 µg/mL in data set [6], over 32 µg/mL in the data set on Staphylococcus aureus [7] and 0.25 µg/mL (≈ 0.715 µM) with Bacillus subtilis.

`CC(=O)NC[C@H]1CN(c2ccc(N3CCOCC3)c(F)c2)C(=O)O1` [LINEZOLID]: the MIC is 0.88 µg/mL (≈ 2.61 µM) in data set [1] (setting [14]); over 64 µg/mL in the data set with Escherichia coli; 0.125 µg/mL (≈ 0.371 µM) in the data set on Staphylococcus aureus [2]; 2 µg/mL (≈ 5.93 µM) in the data set with Enterococcus faecium [4]; 0.25 µg/mL (≈ 0.741 µM) with Bacillus subtilis; at least 16 µg/mL with Staphylococcus capitis. The MIC in the data set on Enterococcus faecium [9] worked out at 8 µg/mL (≈ 23.7 µM).

As for `CN[C@H](CC(C)C)C(=O)N[C@H]1C(=O)N[C@@H](CC(N)=O)C(=O)N[C@H]2C(=O)N[C@H]3C(=O)N[C@H](C(=O)N[C@H](C(=O)O)c4cc(O)cc(O)c4-c4cc3ccc4O)[C@H](O)c3ccc(c(Cl)c3)Oc3cc2cc(c3O[C@@H]2O[C@H](CO)[C@@H](O)[C@H](O)[C@H]2O[C@H]2C[C@](C)(N)[C@H](O)[C@H](C)O2)Oc2ccc(cc2Cl)[C@H]1O` [VANCOMYCIN], the MIC is 64 µg/mL (≈ 44.2 µM) with Escherichia coli; over 32 µg/mL in the data set on Enterococcus; under 2 µg/mL in data set [6]; over 32 µg/mL with Staphylococcus aureus [8]; 0.25 µg/mL (≈ 0.173 µM) in the data set on Bacillus subtilis.

The values above are taken from ChEMBL document CHEMBL4837188, “Identification of Novel Tricyclic Benzo[1,3]oxazinyloxazolidinones as Potent Antibacterial Agents with Excellent Pharmacokinetic Profiles against Drug-Resistant Pathogens” (J Med Chem, 2021).
